Compounds with a hit are over-represented: about 2% of the library has one in this group of screens.
CaV13 ICDI inh = Primary screen for inhibitors of IQ motif and Ca2+-dependent inactivation inhibitor domain binding in CACNA1D, Förster resonance energy transfer in living cells, … | hit rate 0.098% among 340,000 | inhibition, % at 12.3 µM | HEK cells, CFP/YFP FRET ICDI-IQ, plate reader, 10 min; percent FRET-ratio fall versus neutral wells;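 active = mean replicate inhibition of at least 30% and at least 1% of replicates passing that level; inconclusive = only one of the two criteria is met; inactive = neither criterion is met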
LGR2 antag = Drosophila LGR2 receptor signaling inhibition; HEK293 LGR2, CRE-luciferase, bursicon-stimulated, 4 h; inhibition, % at 9.99 µM; hit rate 0.35% among 380,000; AID 720647;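 active = drop in luminescence signal, shown as inhibition above about 50% in the replicate tests, limit read from the data, passing the limit was not always enough; inconclusive = probably only some replicates passing the limit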;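 also: agonist challenge used bursicon conditioned medium at about half maximal strength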
Xi reactivation = activators of X-chromosome reactivation in mouse fibroblasts; activation, % at 7.58 µM; hit rate 0.055% among 360,000; XiGFP mouse fibroblasts, % GFP-positive cells imaging, 3 d; cells co-treated with 5-aza-dC sensitizer; scaled so ellipticine positive control = 100%;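 active = mean normalized replicate activation at least 10% and every replicate at or above 10%; inconclusive = only one of the two criteria met; inactive = mean below 10% and not all replicates reach 10%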
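Material: XiGFP fibroblasts, SV40-immortalized. Buffer or medium: DMEM plus 5-aza-dC sensitizer. Compound: single concentration per compound, delivered by pin transfer. Times: 3 days compound exposure. Controls: ellipticine 6 µM.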
TROY signal inh = blocks TROY-dependent signaling in reporter cells. Q293 LMP1-TROYcd NF-kB luciferase reporter, 4 h. inhibition, % at 10 µM. hit rate 0.98% among 360,000;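 active = compounds whose plate-normalised and pattern-corrected inhibition of the luciferase reporter signal at the single screening dose is 50% or more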
TWEAK-Fn14 inh = inhibitors of TWEAK-Fn14 interaction signaling. TWEAK-stimulated Fn14 reporter cells, luciferase luminescence, 8 h. inhibition, % at 10 µM. hit rate 2% among 360,000. AID 1159606; in the data active = inhibition above about 50%
Numbers stand for hits; . = inactive; ? = inconclusive; / = not tested or not shown; ! = not active in a repeat.

SMILES	CaV13 ICDI inh	LGR2 antag	Xi reactivation	TROY signal inh	TWEAK-Fn14 inh
COc1cccc(OCCN2CCN(c3ncnc4c3cnn4-c3ccccc3)CC2)c1	.	/	/	.	57.1
CCN(CC)c1ccc(/C=N\NC(N)=O)cc1	.	.	.	.	.
CC(C)(C)C(=O)Cn1ncc(Br)c(Br)c1=O	.	103	.	53	79
O=c1nc(N/N=C/C=C/c2ccccc2)cn[nH]1	.	67	.	.	70
CC(C)(C)NC(=O)COC(=O)c1ccccc1Nc1ccc(SC(F)F)cc1	.	.	.	.	55
CCC(C)Sc1cc(-c2nc3ccc(C)cn3c2NCc2ccccc2)ccc1OC (configuration not stated)	.	.	.	.	78!
CC1(C)Oc2ccc(NC(=O)C3COc4ccccc4O3)cc2O1 (configuration not stated)	.	/	/	54	.
Cc1nn(-c2ccccc2)c(C)c1-c1nnc(-c2c(C)nn(-c3ccccc3)c2C)o1	.	.	.	50.1	.
COc1ccccc1-c1cc(C(F)(F)F)nc(S(=O)(=O)CCCC(=O)N2CCCCC2C)n1 (configuration not stated)	.	/	/	65	83
O=C(Nc1ccc(-c2nc3cc(Cl)ccc3o2)cc1)C1CCCO1 (configuration not stated)	.	/	/	.	50
C[C@H]1CN([C@@H](C)CO)C(=O)c2cc(C#CC3CC3)cnc2O[C@@H]1CN(C)S(C)(=O)=O	/	.	.	/	/
Cc1ccsc1C(=O)OCC(=O)N(C)C1CCCCC1	.	.	.	.	63.0
C[C@@H](NC(=O)[C@@H]1[C@@H](CO)[C@@H]2Cn3c(cccc3=O)[C@H]1N2C(=O)C1CCCC1)c1ccccc1	/	.	.	/	/
COc1ccc(Nc2nnc(-c3ccncc3)s2)cc1Cl	.	.	.	51.1	.
C[C@H]1CN([C@@H](C)CO)S(=O)(=O)c2ccc(-c3ccncc3)cc2O[C@H]1CN(C)S(=O)(=O)c1ccccc1F	/	.	.	/	/
CCCC#Cc1cnc2c(c1)C(=O)N([C@H](C)CO)C[C@H](C)[C@H](CN(C)C(=O)CN1CCOCC1)O2	/	.	.	/	/
Cc1ccc(S(=O)(=O)c2cc3cc(Br)ccc3oc2=O)cc1	.	.	/	.	80
C[C@@H]1CN([C@H](C)CO)C(=O)c2cc(NS(=O)(=O)c3ccccc3)ccc2O[C@@H]1CN(C)Cc1ccc2c(c1)OCO2	/	.	.	/	/
CCN(CC)c1ccc2nc3ccccc3[n+](CC)c2c1	/	/	/	.	64.1
Cc1ccc(-c2noc(-c3cccs3)n2)cc1	.	70.3	/	.	.
Cc1ccc(O)c(C(=O)c2cnc3c(c2)COc2ccccc2-3)c1	.	/	/	.	63
Oc1ccccc1/C=N/Nc1nccnc1Cl	.	/	/	.	.
Cc1ccc(S(=O)(=O)Nc2ccc3c(c2)C(=O)N([C@H](C)CO)C[C@@H](C)[C@H](CN(C)C(=O)NC2CCCCC2)OCCCC[C@H](C)O3)cc1	/	.	.	/	/
COc1ccc2c3c([nH]c2c1)[C@H](CO)N(C(=O)c1cccnc1)CC31CCN(C(=O)Nc2cccc(F)c2)CC1	/	.	.	/	/
COc1cc(-c2coc3c(C(=O)NCc4ccc(OC)c(OC)c4)cccc23)ccc1O	.	.	.	67	95
SMILES	CaV13 ICDI inh	LGR2 antag	Xi reactivation	TROY signal inh	TWEAK-Fn14 inh
CC(C)OC(=O)N(C)C[C@H]1OCc2ccccc2-c2c(n(C)c3ccccc23)C(=O)N([C@H](C)CO)C[C@H]1C	/	.	.	/	/
NNc1nc(-c2ccccc2)c2cc(Cl)ccc2n1	.	.	.	.	.
CCCCN1C(=O)c2ccc(C(=O)Nc3ccc(C)c(S(=O)(=O)N(C)C)c3)cc2C1=O	.	?	/	55	91
CN(C(=O)c1cccc(NC(=O)Cc2ccc(NC(=O)C3CCCN(C(=O)CCc4ccccc4)C3)cc2)c1)C1CCC1 (configuration not stated)	.	.	.	.	.
CO[C@@H]1CN(C)C(=O)c2cc(NC(C)=O)ccc2OC[C@@H](C)N(C(=O)c2ccccn2)C[C@H]1C	/	.	.	/	/
COC(=O)C[C@@H]1CC[C@@H]2[C@@H](COc3ccc(NC(=O)c4ccccc4)cc3C(=O)N2C)O1	/	.	.	/	/
COc1ccccc1N1CCN(C(=S)Nc2cccc(C)c2)CC1	.	.	.	61.4	62.6
CC(C)(C)C(=O)COC(=O)c1c2c(nc3ccccc13)CCC2	.	.	.	.	.
Cc1nc(-c2ccc(NC(=O)/C=C\C(=O)O)cc2)cs1	.	.	.	61	.
O=C(NCCCCCCNC(=O)OCc1ccccc1)OCc1ccccc1	.	.	.	.	.
O=C(/C=C/Nc1ccc(F)cc1Br)c1ccccc1	.	94	.	77	90
CC1(C(=O)Nc2ccc3c(c2)OCCO3)CCN1C(=O)c1ccccc1CCc1ccccc1 (configuration not stated)	.	.	.	.	68.5
COc1cccc(S(=O)(=O)Nc2ccc3c(c2)[C@@H]2C[C@H](CC(=O)N(C)C)O[C@H](CO)[C@@H]2O3)c1	/	.	.	/	/
CNC[C@H]1Oc2ccc(NS(=O)(=O)c3cccs3)cc2CC(=O)N([C@@H](C)CO)C[C@@H]1C	/	.	.	/	/
CCNC(=S)NNC(=O)c1cc(-c2ccc(OCC)cc2)nc2ccccc12	.	89	/	.	52
CC(=O)N1[C@H](CN(C(=O)c2ccccc2)C(C)C)[C@@H](c2ccccc2)[C@@H]1CO	/	.	.	/	/
O=C(COc1ccc2c(c1)CCC2)Nc1ccccn1	.	74	.	71	97
O=C(C#Cc1ccccc1)Nc1cccc(F)c1	.	.	.	.	70
Cc1ccc2sc(N(CCCN(C)C)C(=O)CCS(=O)(=O)c3ccccc3)nc2c1C	.	.	.	.	63
NC(=O)c1cc2ccncc2c2ccccc12	.	.	.	57.9	.
CC(=O)c1sc(NC(=O)C2COc3ccccc3O2)nc1C (configuration not stated)	.	/	.	56	87
Cc1ccc2nc3c(cc(C#N)c(=O)n3-c3nccs3)c(=O)n2c1	.	/	/	.	.
Cc1nc2cc(-c3ccccc3)sc2c(=O)n1N	.	98.3	.	79.0	95.1
Cc1ccc2nc(NC(=O)C3CCN(S(=O)(=O)c4cc([N+](=O)[O-])ccc4Cl)CC3)sc2c1	.	.	.	.	83.0
CCCN(C)C[C@@H]1Oc2cc(C#CCC(C)C)ccc2S(=O)(=O)N([C@@H](C)CO)C[C@@H]1C	/	.	.	/	/
CCNC(=S)N/N=C/c1ccc(F)cc1	.	.	.	/	/
C[C@@H]1CN([C@H](C)CO)C(=O)c2cc(NC(=O)Nc3ccc(C(F)(F)F)cc3)ccc2O[C@H]1CN(C)Cc1ccc(Cl)c(Cl)c1	.	.	.	.	52.7
COc1ccc(OC)c2c1C(=O)C(Cl)=C(Cl)C2=O	.	90	.	53	94
